Bioassay records deposited in PubChem BioAssay by several laboratories.
WT yeast gro inh = growth inhibition of WT yeast, mitochondrial fusion screen | AID 1362 | 2.1% of 190,000 active | inhibition, % at 10 µM | mitochondrial fusion phenotypic screen, WT strain; in the data active = inhibition above about 58%; tested in S. cerevisiae
p47phox inh = blocks human p47phox regulatory protein of NADPH oxidases | P14598 | p47phox/p22phox peptide binding, fluorescence polarization, 2 h | inhibition, % at 24.7 µM | 0.53% of 220,000 active;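 active = inhibition above about 30%, limit read from the data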
Target sequence (P14598 whole entry, looked up): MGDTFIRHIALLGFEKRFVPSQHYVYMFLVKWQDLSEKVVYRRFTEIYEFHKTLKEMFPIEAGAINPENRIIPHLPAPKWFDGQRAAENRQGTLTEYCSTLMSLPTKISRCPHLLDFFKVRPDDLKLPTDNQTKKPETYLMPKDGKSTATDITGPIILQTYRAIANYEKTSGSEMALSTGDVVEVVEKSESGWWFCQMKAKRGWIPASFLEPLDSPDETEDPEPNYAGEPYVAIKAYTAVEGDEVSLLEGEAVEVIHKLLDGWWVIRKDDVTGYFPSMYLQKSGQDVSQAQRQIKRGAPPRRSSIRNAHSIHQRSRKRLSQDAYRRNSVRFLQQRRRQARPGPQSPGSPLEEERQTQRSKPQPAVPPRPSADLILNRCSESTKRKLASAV
Hck-Nef inh = inhibitors of human Hck kinase activated by Nef. Recombinant Hck-YEEI plus Nef, Z-Lyte FRET kinase assay. inhibition, % at 20 µM. 0.68% of 220,000 active;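 active = Hck-Nef kinase inhibition above about 50%, limit read from the data; inactive = inhibition below that limit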
RAM inhibit = inhibitors of the yeast RAM network; S. cerevisiae dse1pr::URA3 reporter, 5-FOA growth OD615, 2 d; analog-sensitive cbk1-as2 kinase mutant strain; inhibition, % at 50 µM; 1.8% of 190,000 active;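 active = inhibition above a set limit, 3 SD over mean compound inhibition, cut at about 8.4% in these data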;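 note: inhibition rescues growth on 5-FOA so higher OD means more RAM inhibition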
Arbovirus inh = blocks arbovirus infection; arbovirus infection cell-based antiviral screen; 0.37% of 200,000 active; inhibition, % at 10 µM; in the data active = inhibition above about 30%
Calb biofilm kill = mixtures killing C. albicans biofilm | C. albicans biofilm persisters + clotrimazole, fluorescence viability; primary screen in compound mixtures of four per well | inhibition, % at 7.6 µM | 0.02% of 120,000 active;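 active = inhibition above 30.3% in the primary screen of four-compound pools, then above 30% when the compound was retested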;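 note: compounds exposed to preformed 24 h biofilms for 48 h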
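System: C. albicans CAF4-2 wild-type biofilms; Medium: RPMI/MOPS medium, pH 7.0; Reagent: Clotrimazole, 50 µg/mL; Times: biofilm formation 24 h, compound exposure 48 h, 37 °C; Detection: 2-h Alamar Blue fluorescence, 535/590 nm excitation/emission; Evaluation: percent inhibition of biofilm viability.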
RAM 5-FOA = restores 5-FOA growth of efflux-deficient yeast; shares compounds with RAM inhibit; S. cerevisiae efflux-deficient reporter strain, 5-FOA growth OD615, 2 days; 1,200 tested, under 10 active; AID 1305; max inhibition, %; call rule not given here
Hits are given with their value. The list is not random: actives were taken first. Their share in the collection is about 4.6%.

How did O=[N+]([O-])c1ccc(C2Nc3cccc4cccc(c34)N2)cc1 do in these assays?
WT yeast gro inh: inactive; p47phox inh: inactive; Hck-Nef inh: inactive; RAM inhibit: 11.8; Arbovirus inh: inactive; Calb biofilm kill: inactive; RAM 5-FOA: inactive

How did C#CC[N+](C)(C)CCCCCCCCCC do in these assays?
WT yeast gro inh: inactive; p47phox inh: inactive; Hck-Nef inh: inactive; RAM inhibit: inactive; Arbovirus inh: inactive; Calb biofilm kill: inactive

Results for Cc1c(Br)cc(C(=O)NC2CCCCC2)c(C)c1C ?
WT yeast gro inh: inactive; p47phox inh: inactive; Hck-Nef inh: inactive; RAM inhibit: inactive; Arbovirus inh: inactive

Results for CNC(=O)CSc1nnc(-c2ccccc2F)n1CCc1ccccc1 ?
p47phox inh: inactive; Hck-Nef inh: inactive; Calb biofilm kill: inactive

How did Cc1ccccc1OCCNC(=O)c1ccccc1Sc1ccccc1C#N do in these assays?
WT yeast gro inh: inactive; p47phox inh: inactive; Hck-Nef inh: inactive; RAM inhibit: 14.1; Arbovirus inh: inactive; RAM 5-FOA: inactive

How did CCOC(=O)c1c(NC(=S)Nc2ccc(OC)cc2)sc2c1CCCCC2 do in these assays?
WT yeast gro inh: inactive; p47phox inh: inactive; Hck-Nef inh: inactive; RAM inhibit: 15; Arbovirus inh: inactive; Calb biofilm kill: inactive; RAM 5-FOA: inactive

What do the screens show for `CCOCCCn1c(=NC(=O)c2ccc(OC)c(OC)c2)c(C#N)cc2c(=O)n3cccc(C)c3nc21`?
WT yeast gro inh: inactive; p47phox inh: inactive; Hck-Nef inh: inactive; RAM inhibit: inactive; Arbovirus inh: inactive

Results for CCN1/C(=C2\SC(=S)N(Cc3ccccc3)C2=O)Sc2ccccc21 ?
WT yeast gro inh: inactive; p47phox inh: inactive; Hck-Nef inh: inactive; RAM inhibit: inactive; Arbovirus inh: inactive; Calb biofilm kill: inactive

What do the screens show for `N#CCc1ccc(NS(=O)(=O)c2ccc(C3CCCCC3)cc2)cc1`?
WT yeast gro inh: 62; p47phox inh: inactive; Hck-Nef inh: inactive; RAM inhibit: 11; Arbovirus inh: inactive; Calb biofilm kill: inactive; RAM 5-FOA: inactive

What do the screens show for `C=CCn1c(SCc2nc3ccccc3c(=O)[nH]2)nc2sc3c(c2c1=O)CCCC3`?
p47phox inh: inactive; Hck-Nef inh: inactive; Calb biofilm kill: inactive

Results for O=[N+]([O-])c1cc2c(cc1Br)CCN2 ?
WT yeast gro inh: inactive; p47phox inh: inactive; Hck-Nef inh: inactive; RAM inhibit: inactive; Arbovirus inh: inactive; Calb biofilm kill: inactive

What do the screens show for `Nc1cc(N)nc(SCc2nnnn2-c2ccc(Cl)cc2)n1`?
WT yeast gro inh: inactive; p47phox inh: inactive; Hck-Nef inh: inactive; RAM inhibit: inactive; Arbovirus inh: inactive; Calb biofilm kill: inactive

Results for CCOc1ccc(S(=O)(=O)N(C)c2ccc(OCC(=O)OCc3c(C)noc3C)cc2)cc1 ?
WT yeast gro inh: inactive; p47phox inh: inactive; Hck-Nef inh: inactive; RAM inhibit: 12; Arbovirus inh: inactive; RAM 5-FOA: inactive

How did O=C(c1ccc(F)cc1)c1c[nH]c(C(=O)NCCCN2CCOCC2)c1 do in these assays?
WT yeast gro inh: inactive; p47phox inh: inactive; Hck-Nef inh: inactive; RAM inhibit: inactive; Arbovirus inh: inactive

What do the screens show for `CC[C@H](C)[C@H](NC(N)=O)C(=O)Nc1ccc(S(=O)(=O)NC(C)C)cc1`?
p47phox inh: inactive; Hck-Nef inh: inactive; Calb biofilm kill: inactive

How did CC(C)(CNC(=S)NCCc1ccccc1)CNC(=S)NCCc1ccccc1 do in these assays?
WT yeast gro inh: inactive; p47phox inh: inactive; Hck-Nef inh: inactive; RAM inhibit: 15; Arbovirus inh: inactive; Calb biofilm kill: inactive; RAM 5-FOA: inactive

How did CCCCCc1c2c(cc(O)c1C(=O)O)OC(=O)c1c(cc(OC)cc1C(=O)CCCC)O2 do in these assays?
WT yeast gro inh: inactive; p47phox inh: inactive; Hck-Nef inh: inactive; RAM inhibit: 13.3; Arbovirus inh: inactive; Calb biofilm kill: inactive; RAM 5-FOA: inactive

Results for COc1cc(/C=C/C(=O)OCC(=O)c2c(N)n(C)c(=O)n(C)c2=O)ccc1OCC#N ?
WT yeast gro inh: inactive; p47phox inh: inactive; Hck-Nef inh: inactive; RAM inhibit: inactive; Arbovirus inh: inactive; Calb biofilm kill: inactive

What do the screens show for `O=C(CCC(=O)N1CCN(c2ccccn2)CC1)Nc1nnc(C(F)(F)F)s1`?
p47phox inh: inactive; Hck-Nef inh: inactive; Calb biofilm kill: inactive

What do the screens show for `COc1ccc(NC(=O)/C=C/c2ccc(Br)o2)cn1`?
WT yeast gro inh: inactive; p47phox inh: inactive; Hck-Nef inh: inactive; RAM inhibit: inactive; Arbovirus inh: inactive; Calb biofilm kill: inactive

What do the screens show for `C=CCn1c(SCC)nc2sc3c(c2c1=O)CCc1ccccc1-3`?
WT yeast gro inh: inactive; p47phox inh: inactive; Hck-Nef inh: inactive; RAM inhibit: 18; Arbovirus inh: inactive; RAM 5-FOA: inactive

What do the screens show for `O=C(N/N=C/c1ccco1)c1ccccc1OCc1ccc(Br)cc1`?
WT yeast gro inh: inactive; p47phox inh: inactive; Hck-Nef inh: inactive; RAM inhibit: inactive; Arbovirus inh: inactive; Calb biofilm kill: inactive

Results for COc1cccc(CNC(=O)CN2C(=O)CC(c3ccccc3)=Nc3ccccc32)c1 ?
WT yeast gro inh: inactive; p47phox inh: inactive; Hck-Nef inh: inactive; RAM inhibit: 13; Arbovirus inh: inactive; Calb biofilm kill: inactive; RAM 5-FOA: inactive

How did CCOC(=O)CSc1nc2ccccc2c(=O)n1CC1CCCC1 do in these assays?
WT yeast gro inh: inactive; p47phox inh: inactive; Hck-Nef inh: inactive; RAM inhibit: 18; Arbovirus inh: inactive; Calb biofilm kill: inactive; RAM 5-FOA: inactive

What do the screens show for `Fc1ccc(C2CC(c3cccs3)=NN2c2ccccc2)cc1` (centres undefined)?
WT yeast gro inh: inactive; p47phox inh: inactive; Hck-Nef inh: inactive; RAM inhibit: 12.0; Arbovirus inh: inactive; Calb biofilm kill: inactive; RAM 5-FOA: inactive

What do the screens show for `COc1ccc(CCN2C(=O)/C(=C\c3ccco3)SC2=S)cc1OC`?
WT yeast gro inh: inactive; p47phox inh: inactive; Hck-Nef inh: inactive; RAM inhibit: 11.9; Arbovirus inh: inactive; Calb biofilm kill: inactive; RAM 5-FOA: inactive

How did CC1(C)CC(=O)C2=C(C1)N(c1ccccc1)C(=O)CC2c1ccc(O)cc1 (centres undefined) do in these assays?
WT yeast gro inh: inactive; p47phox inh: inactive; Hck-Nef inh: inactive; RAM inhibit: inactive; Arbovirus inh: inactive; Calb biofilm kill: inactive

Results for COc1ccc(/C=C2\SC(=S)N(CC(=O)OCC(=O)Nc3ccc(C)cc3Cl)C2=O)cc1 ?
WT yeast gro inh: inactive; Hck-Nef inh: inactive; RAM inhibit: 12.5; Arbovirus inh: inactive; Calb biofilm kill: inactive; RAM 5-FOA: inactive

How did Cc1nnc2n(CCc3ccccc3)c(=O)c3c4c(sc3n12)CCCC4 do in these assays?
Hck-Nef inh: inactive

Results for CCOC(=O)Cc1cnc(NC(=O)Cn2nnc(-c3ccc(OCC)cc3)n2)s1 ?
WT yeast gro inh: inactive; p47phox inh: inactive; Hck-Nef inh: inactive; RAM inhibit: inactive; Arbovirus inh: inactive

How did O=C(Nc1ccn(Cc2cccc3ccccc23)n1)c1cccnc1 do in these assays?
WT yeast gro inh: inactive; p47phox inh: inactive; Hck-Nef inh: inactive; RAM inhibit: 11.7; Arbovirus inh: inactive; Calb biofilm kill: inactive; RAM 5-FOA: inactive
